Screening data deposited in PubChem by Broad Institute.
DENV2 CPE rescue – protects cells from dengue virus 2 cytopathic effect | CPE inhibition, % at 9.99 µM | 1.7% of 350,000 active | AID 651640 | DENV2-infected cells, cytopathic effect rescue, plate reader; in the data active = CPE inhibition above about 20%, passing the limit was not always enough; inconclusive = no clear call, values can overlap the other calls; tested in BHK-21 cells;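 also: 0% = median of neutral control wells and 100% = median of positive control wells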
MLL AF4-AF9 inh – inhibitors of human MLL-AF4/AF9 interaction; AlphaScreen, biotin-AF4 peptide binding to FLAG-AF9; AID 651704; P42568; 0.47% of 350,000 active; inhibition, % at 10 µM;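 active = every replicate reaching a set inhibition limit, whatever the replicate mean, cut at about 25% in these data; inconclusive = mean inhibition reaches that limit but some replicates miss it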;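 also: 0% = plate neutral control median and 100% = total signal loss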
Target sequence (P42568 whole entry, looked up): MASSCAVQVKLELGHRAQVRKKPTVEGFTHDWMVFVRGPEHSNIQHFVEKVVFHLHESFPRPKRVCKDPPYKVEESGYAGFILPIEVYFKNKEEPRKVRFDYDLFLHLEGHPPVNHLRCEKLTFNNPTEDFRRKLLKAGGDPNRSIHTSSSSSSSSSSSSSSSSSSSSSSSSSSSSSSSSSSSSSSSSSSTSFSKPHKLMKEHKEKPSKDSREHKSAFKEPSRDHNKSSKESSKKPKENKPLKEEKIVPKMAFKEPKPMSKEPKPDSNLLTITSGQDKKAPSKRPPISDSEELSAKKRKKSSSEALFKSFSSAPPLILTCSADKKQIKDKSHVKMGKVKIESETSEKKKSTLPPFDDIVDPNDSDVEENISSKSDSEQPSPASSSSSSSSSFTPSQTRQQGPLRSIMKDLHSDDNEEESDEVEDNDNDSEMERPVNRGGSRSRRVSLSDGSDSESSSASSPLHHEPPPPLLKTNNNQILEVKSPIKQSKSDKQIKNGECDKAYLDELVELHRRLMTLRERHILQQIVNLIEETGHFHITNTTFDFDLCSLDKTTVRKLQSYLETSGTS
S100A4 inh HTS – inhibitors of human S100A4 binding to myosin IIA peptide; inhibition, % at 10.7 µM; 0.14% of 360,000 active; S100A4/TAMRA-MyoIIA peptide fluorescence polarization;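 active = mean inhibition of at least 70% across replicates, with every replicate also reaching that level; inconclusive = mean inhibition reaches 70% but some replicates fall short; inactive = mean inhibition below 70%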
Target sequence (P26447 whole entry, looked up): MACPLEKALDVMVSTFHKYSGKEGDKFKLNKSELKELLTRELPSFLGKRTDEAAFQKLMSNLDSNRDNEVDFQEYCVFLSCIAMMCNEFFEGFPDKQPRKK
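Test system – S100A4 monomer (human) · Compound – single-point compound testing · Schedule – 5 min incubation before reading · Probe or stimulus – TAMRA-labelled myosin IIA heavy-chain peptide probe, 5 nM · Benchmarks – neutral control DMSO, positive control TFP · Medium – Calcium-containing HEPES buffer, pH 7.2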
CaV13 ICDI inh – Primary screen for inhibitors of IQ motif and Ca2+-dependent inactivation inhibitor domain binding in CACNA1D, Förster resonance energy transfer in living cells, …; HEK cells, CFP/YFP FRET ICDI-IQ, plate reader, 10 min; percent FRET-ratio fall versus neutral wells; inhibition, % at 12.3 µM; 0.098% of 340,000 active; AID 743397;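 active = mean replicate inhibition of at least 30% and at least 1% of replicates passing that level; inconclusive = only one of the two criteria is met; inactive = neither criterion is met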;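 also: 0% = median of the neutral control wells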
SIRT5 inh – sirtuin-5 (human) deacylase inhibition. Q9NXA8. Purified SirT5, succinyl-peptide AMC, trypsin-coupled fluorescence. inhibition, % at 15 µM. 1.1% of 330,000 active; in the data active = inhibition above about 15%; inconclusive = no clear call, values can overlap the other calls
An asterisk follows results filed as active; ? = inconclusive; nt = no result shown; ! = repeats disagree. In the library only some 2.7% were active in any assay of this set; here they are far more common.

SMILES	DENV2 CPE rescue	MLL AF4-AF9 inh	S100A4 inh HTS	CaV13 ICDI inh	SIRT5 inh
O=C(NC[C@@H]1N[C@@H](CO)[C@@H]1c1ccccc1)c1ccccc1F	29.2*	-2.7	-7.7	nt	-0.1
ON=C1c2ccccc2-c2ccccc21	-7.8	-1.0	1.0	-19.8	-2.0
C[C@H](O)C#Cc1ccc2c(c1)O[C@@H](CN(C)C(=O)CC1CC1)[C@@H](C)CN([C@H](C)CO)S2(=O)=O	1.2	0.8	1.8	nt	1.2
C[C@@H](O)C#Cc1ccc2c(c1)O[C@H](CN(C)C(=O)CC1CC1)[C@@H](C)CN([C@@H](C)CO)S2(=O)=O	0.2	0.8	-11.9	nt	-2.8
CC(C)(C(=O)N1CCC1(C)C(=O)NS(=O)(=O)c1cccc(Cl)c1)c1ccccc1 (configuration not stated)	43.7*	-4.4	-0.4	-4.6	-3.3
COc1ccc(NC(=O)Nc2ccc3c(c2)C(=O)N([C@H](C)CO)C[C@@H](C)[C@H](CN(C)C(=O)Nc2cccc4ccccc24)O3)cc1	-4.1	-28.5	0.9	nt	2.1
C[C@@H]1CCCCO[C@H](CN(C)C)[C@@H](C)CN([C@H](C)CO)C(=O)c2cc(NC(=O)Nc3ccc(F)cc3)ccc2O1	7.5	1.7	-8.9	nt	-3.4
CN(CCc1ccccc1)c1cc2c(c3c1ccn3C)C1CCC2O1 (configuration not stated)	4.5	27.6*	-3.1	-6.8	2.6
COc1ccccc1-c1cccc([C@@H]2C[C@H]3[C@H](CON3C)CN2C(=O)CCc2ccccc2)c1	-2.6	6.3	-6.7	-6.3	16.8*
Cc1ccc(NC(=O)C(=O)NCC2CCCN2S(=O)(=O)c2cccs2)cc1 (configuration not stated)	37.8*	1.4	-6.2	-6.4	-1.4
C[C@H](O)C#Cc1ccc2c(c1)O[C@H](CN(C)Cc1ccc(-c3ccccc3)cc1)[C@@H](C)CN([C@H](C)CO)S2(=O)=O	-0.6	0.1	-12.7	nt	27.6*
COc1cc(C(=O)N2CCNCC2)cc(OC)c1OC	-7.5	0.2	-10.4	-5.0	20.8*
CCCNC(=O)Nc1ccc2c(c1)OC[C@H](C)N(C(=O)C1CCCCC1)C[C@H](C)[C@H](OC)CN(C)C2=O	-6.5	1.2	5.6	nt	-0.2
CC1CN(C)C(C)c2c1oc1ccc([N+](=O)[O-])cc21 (configuration not stated)	-4.0	-0.7	2.0	-4.6	-1.2
N[C@@H](Cc1ccc(O)c(O)c1)C(=O)O	-2.3	0.2	14.0	-6.2	15.1*
CO[C@H]1CN(C)C(=O)c2ccc(NC(=O)C3CCCCC3)cc2OC[C@@H](C)NC[C@H]1C	?	-1.3	9.4	nt	0.5
Cc1ccccc1S(=O)(=O)N1C[C@@H](O)COC[C@H]2O[C@H](CC(=O)NCc3ccccc3Cl)CC[C@@H]21	-4.1	5.5	7.1	nt	1.9
C[C@H](CO)N1C[C@H](C)[C@@H](CN(C)Cc2ccc3c(c2)OCO3)Oc2c(NC(=O)C3CCCCC3)cccc2C1=O	122.4*!	5.7	16.3	-5.7	1.5
CCCNC(=O)Nc1ccc2c(c1)OC[C@H](C)N(Cc1ccncc1)C[C@H](C)[C@@H](OC)CN(C)C2=O	-3.4	-1.6	1.2	nt	-0.5
CC(C)(C)[S@](=O)N1Cc2cc(C(=O)N3CCCCC3)nc(-c3cccc(C4=CCCC4)c3)c2[C@@H]1CCO	26.1*	-0.6	-48.6	nt	nt
CC1(C)OC(=O)C2=C(C[C@@H](C3CCCCC3)O[C@H]2c2ccc(F)cc2)O1	55.2*	1.6	-1.8	-5.2	-2.8
C[C@H](CO)N1C[C@H](C)[C@H](CN(C)S(=O)(=O)c2cccc(F)c2)Oc2ncc(C#CC3CCCCC3)cc2C1=O	-6.7	1.4	2.6	nt	20.8*
COc1ccc(NC(=O)Nc2ccc3c(c2)C(=O)N([C@@H](C)CO)C[C@H](C)[C@@H](CN(C)S(=O)(=O)c2ccc(F)cc2)OCCCC[C@@H](C)O3)cc1	-3.9	3.3	6.0	nt	7.8
Cc1ccc(C(=O)COC(=O)C2CC3CCCC(C2)C3=O)cc1[N+](=O)[O-] (configuration not stated)	13.2	-41.6	140.4*	-15.5	2.3
CC(C)NC(=O)Nc1ccc2c(c1)C(=O)N(C)[C@H]1CC[C@@H](CC(=O)Nc3ccccc3)O[C@@H]1CO2	-3.8	0.1	10.1	nt	0.1
SMILES	DENV2 CPE rescue	MLL AF4-AF9 inh	S100A4 inh HTS	CaV13 ICDI inh	SIRT5 inh
C[C@@H]1CN([C@@H](C)CO)C(=O)c2cc(NS(=O)(=O)c3cccs3)ccc2O[C@@H](C)CCCCO[C@@H]1CN(C)Cc1ccc(C(=O)O)cc1	-2.1	-4.1	7.9	nt	1.4
C[C@H](CO)N1C[C@H](C)[C@@H](CN(C)S(=O)(=O)c2cccc(F)c2)Oc2ncc(-c3cccc(C(=O)N(C)C)c3)cc2C1=O	-10.4	-1.5	-8.8	nt	2.1
Cc1ccccc1-c1nc(CS(=O)(=O)CC(=O)NCCCN2CCCC2)c(C)o1	-2.9	-3.4	-3.7	-5.0	16.6*
C[C@@H]1CN([C@@H](C)CO)C(=O)c2cccc(NC(=O)Nc3ccc4c(c3)OCO4)c2O[C@@H]1CN(C)S(C)(=O)=O	-0.2	0.6	5.1	nt	-1.8
CN(C)C(=O)c1cccc(-c2ccc3c(c2)[C@@H]2[C@@H](CCN2C(=O)c2cccnc2)[C@H](CO)N3)c1	-17.2	nt	nt	nt	nt
C[C@@H]1CCCCO[C@@H](CN(C)C(=O)Nc2ccc(C(F)(F)F)cc2)[C@H](C)CN([C@H](C)CO)C(=O)c2cc(NS(=O)(=O)c3ccccc3)ccc2O1	38.4*	-0.4	-55.4	nt	2.6
COC(=O)C1=C(C)N(Cc2cccc(C(F)(F)F)c2)C(=NCC2CC2)NC1c1ccc(F)cc1 (configuration not stated)	61.2*	nt	-5.0	-1.1	-3.1
C[C@@H]1CCCCO[C@H](CN(C)S(C)(=O)=O)[C@H](C)CN([C@@H](C)CO)C(=O)c2cc(NS(=O)(=O)c3cn(C)cn3)ccc2O1	-3.1	-0.2	-1.8	nt	3.3
Cc1noc(C)c1COc1ccc(C(=O)NNC(=O)c2ccccc2)cc1	-6.9	-10.9	6.1	-15.4	-7.2
COc1ccc(NC(=O)Nc2ccc3c(c2)CC(=O)N([C@@H](C)CO)C[C@@H](C)[C@H](CN(C)Cc2ccccc2)O3)cc1	-4.8	8.9	95.6*	nt	5.6
Cc1noc(C)c1S(=O)(=O)Nc1ccc2c(c1)C(=O)N([C@@H](C)CO)C[C@H](C)[C@@H](CN(C)Cc1ccc(C(F)(F)F)cc1)OCCCC[C@@H](C)O2	0.0	1.0	-2.7	nt	24.8*
CCN1/C(=C/c2ccc3cc(C)ccc3[n+]2CC)Sc2ccccc21	nt	17.0	-32.3	-65.0	5.8
Cn1c(SCc2cccc(F)c2)nnc1-c1ccncc1	1.7	-11.2	-0.3	-19.8	15.3*
C[C@@H]1CN([C@@H](C)CO)S(=O)(=O)c2ccc(-c3cccnc3)cc2O[C@@H]1CN(C)Cc1ccncc1	9.5	2.8	11.7	nt	-4.6
O=C(C[C@H]1C[C@H]2c3cc(NC(=O)C4CCC4)ccc3O[C@H]2[C@@H](CO)O1)NCc1ccccc1F	3.8	-12.9	8.7	nt	2.8
C[C@H](CO)N1C[C@H](C)[C@@H](CN(C)Cc2ccc3c(c2)OCO3)Oc2ncc(/C=C/c3ccccc3)cc2C1=O	-25.1	26.2*	3.9	nt	-3.6
CCOc1cccc(C=NNC(=O)C(=O)Nc2cccc(C(F)(F)F)c2)c1O	3.6	-0.5	-5.9	-12.5	nt
